Measured values taken from ChEMBL document CHEMBL3112527, “Quinoline-pyrimidine hybrids: synthesis, antiplasmodial activity, SAR, and mode of action studies” (J Med Chem, 2014).
pIC50: −log10 of the molar value. In brackets after ≈: the same amount, converted by molar mass. Activity calls are given as the source filed them. The calls are words filed in the database; no cut-off is given here.

Experiments:
Sindbis virus = test: Antiviral activity against Sindbis virus infected in African green monkey Vero cells assessed as inhibition of virus-induced cytopathicity; format: functional, organism-based
[1] = Aqueous solubility of the compound in PBS buffer at pH 7.4 after 24 hrs by HPLC analysis; format: physicochemical; conditions: pH 7.4, 24 h
Coxsackievirus B4 [2] = test: Antiviral activity against Coxsackievirus B4 infected in African green monkey Vero cells assessed as inhibition of virus-induced cytopathicity; format: functional, organism-based
Procedure, shortened: (§1)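 Confluent monolayers (HEL, Vero, HeLa or CrFK, as applicable) were inoculated with 100 CCID50 of virus, with 1 CCID50 being the dose that infects 50% of cultures. Infection ran in the presence of varying compound concentrations. Inhibition of virus-induced cytopathicity was scored against infected cultures left untreated.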

Felid alphaherpesvirus 1 = test: Antiviral activity against Feline herpesvirus infected in cat CRFK cells assessed as inhibition of virus-induced cytopathicity; format: functional, organism-based; procedure, shortened: as §1
[3] = tested on: Mammalian orthoreovirus 1; test: Antiviral activity against Reovirus 1 infected in African green monkey Vero cells assessed as inhibition of virus-induced cytopathicity; format: functional, organism-based; procedure, shortened: as §1
Influenza A virus = test: Antiviral activity against influenza A virus H1N1 infected in MDCK cells assessed as inhibition of virus-induced cytopathicity; format: functional, organism-based
Procedure, shortened: (§2)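 Confluent monolayers in 96-well plates were inoculated with 100 CCID50 of virus in the presence of varying concentrations of compound. Read-out was inhibition of virus-induced cytopathicity, compared with untreated infected cultures. Cytotoxicity was judged microscopically or by MTT viability staining.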

[4] = n-octanol-PBS buffer distribution coefficient, log D of the compound at pH 7.4 after 24 hrs by HPLC analysis; format: physicochemical
Human betaherpesvirus 5 [5] = test: Antiviral activity against Cytomegalovirus Davis infected in HEL cells assessed as inhibition of virus-induced cytopathicity; format: functional, organism-based
Human alphaherpesvirus 3 = test: Antiviral activity against Varicella-zoster virus infected in HEL cells assessed as inhibition of virus-induced cytopathicity; format: functional, organism-based
Human alphaherpesvirus 1 [6] = test: Antiviral activity against thymidine kinase-negative acyclovir-resistant HSV-1 KOS infected in HEL cells assessed as inhibition of virus-induced cytopathicity; format: functional, organism-based; procedure, shortened: as §2
Human respirovirus 3 = test: Antiviral activity against parainfluenza virus 3 infected in African green monkey Vero cells assessed as inhibition of virus-induced cytopathicity; format: functional, organism-based; procedure, shortened: as §1
[7] = Cytotoxicity against cat CRFK cells assessed as cell viability by MTS assay; format: cell-based, Felis catus
Procedure, shortened: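 CRFK cells were exposed to varying sample concentrations. Cell viability was measured with the colorimetric formazan-based MTS assay, and the 50% cytotoxic concentration (CC50) was derived from it.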

Coxsackievirus B4 [8] = test: Antiviral activity against Coxsackievirus B4 infected in human HeLa cells assessed as inhibition of virus-induced cytopathicity; format: functional, organism-based; procedure, shortened: as §1
Vaccinia virus = test: Antiviral activity against Vaccinia virus infected in HEL cells assessed as inhibition of virus-induced cytopathicity; format: functional, organism-based; conditions: Orthopoxvirus vaccinia; procedure, shortened: as §2
[9] = Selectivity index, ratio of CC50 for cat CRFK cells to IC50 for chloroquine-resistant asexual erythrocytic stage of Plasmodium falciparum Dd2; format: functional
Procedure, shortened: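 Ratio of CRFK CC50 (μM) to Dd2 IC50 […]. CC50 is the 50% cytotoxic concentration in feline kidney CRFK cells, measured as cell viability by colorimetric formazan-based MTS assay. Dd2 IC50 is from the parasite LDH growth-inhibition assay.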

Human alphaherpesvirus 1 [10] = test: Antiviral activity against HSV-1 KOS infected in HEL cells assessed as inhibition of virus-induced cytopathicity; format: functional, organism-based; procedure, shortened: as §1
Human betaherpesvirus 5 [11] = test: Antiviral activity against Cytomegalovirus AD169 infected in HEL cells assessed as inhibition of virus-induced cytopathicity; format: functional, organism-based
[12] = tested on: Vesicular stomatitis virus; test: Antiviral activity against Vesicular stomatitis virus infected in HEL cells assessed as inhibition of virus-induced cytopathicity; format: functional, organism-based; procedure, shortened: as §2
[13] = Solubility of the compound in octanol at pH 7.4 by HPLC analysis; format: physicochemical
Influenza A virus H3N2 = test: Antiviral activity against Influenza A virus H3N2 infected in MDCK cells assessed as inhibition of virus-induced cytopathicity; format: functional, organism-based; procedure, shortened: as §2
Plasmodium falciparum [14] = test: Antiplasmodial activity against chloroquine-sensitive asexual erythrocytic stage of Plasmodium falciparum D10 assessed as parasite growth inhibition by lactate dehydrogenase assay; format: functional, organism-based
Procedure, shortened: (§3)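 Parasite lactate dehydrogenase assay (modified Makler method). Samples held as 20 mg/mL stocks in DMSO, diluted on test day. Full dose-response: starting at 10 μg/mL, 2-fold serial dilution in complete medium over 10 concentrations down to 0.02 μg/mL. Chloroquine, artesunate and MMV390048 served as references. IC50 from nonlinear dose-response curve fitting; mean of three independent experiments.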

Human alphaherpesvirus 2 = test: Antiviral activity against HSV-2 G infected in HEL cells assessed as inhibition of virus-induced cytopathicity; format: functional, organism-based; conditions: strain G; procedure, shortened: as §1
[15] = Cytotoxicity against human HeLa cells assessed as alteration of cell morphology by microscopic analysis; format: cell-based; conditions: read-out: MIC
Procedure, shortened: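 Cells (Vero, HEL, MDCK or HeLa) were exposed to a range of sample concentrations. The value reported is the concentration required to cause a microscopically detectable alteration of normal cell morphology.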

[16] = tested on: Respiratory syncytial virus; test: Antiviral activity against Respiratory syncytial virus infected in human HeLa cells assessed as inhibition of virus-induced cytopathicity; format: functional, organism-based; procedure, shortened: as §1
[17] = tested on: Vesicular stomatitis virus; test: Antiviral activity against Vesicular stomatitis virus infected in human HeLa cells assessed as inhibition of virus-induced cytopathicity; format: functional, organism-based; procedure, shortened: as §2
Plasmodium falciparum [18] = test: Antiplasmodial activity against chloroquine-resistant asexual erythrocytic stage of Plasmodium falciparum Dd2 assessed as parasite growth inhibition by lactate dehydrogenase assay; format: functional, organism-based; procedure, shortened: as §3
Punta Toro virus = test: Antiviral activity against Punta Toro virus infected in African green monkey Vero cells assessed as inhibition of virus-induced cytopathicity; format: functional, organism-based; procedure, shortened: as §1
Feline coronavirus = test: Antiviral activity against Feline coronavirus infected in cat CRFK cells assessed as inhibition of virus-induced cytopathicity; format: functional, organism-based; procedure, shortened: as §1

| SMILES | inhibition (Sindbis virus) | solubility [1] [µM] | inhibition (Coxsackievirus B4 [2]) | inhibition (Felid alphaherpesvirus 1) | inhibition [3] | inhibition (Influenza A virus) | logD at 24 h [4] | inhibition (Human betaherpesvirus 5 [5]) | inhibition (Human alphaherpesvirus 3) | inhibition (Human alphaherpesvirus 1 [6]) | inhibition (Human respirovirus 3) | CC50 [7] [µM] | inhibition (Coxsackievirus B4 [8]) | inhibition (Vaccinia virus) | Ratio CC50/IC50 [9] | inhibition (Human alphaherpesvirus 1 [10]) | inhibition (Human betaherpesvirus 5 [11]) | inhibition [12] | solubility [13] [µM] | inhibition (Influenza A virus H3N2) | further results |
| --- | --- | --- | --- | --- | --- | --- | --- | --- | --- | --- | --- | --- | --- | --- | --- | --- | --- | --- | --- | --- | --- |
| Clc1ccc2c(NCCCOc3nccc(Cl)n3)ccnc2c1 | inactive | 0.2 (≈ 0.0698 µg/mL) | inactive | inactive | inactive | inactive | 1.04 | inactive | inactive | inactive | inactive | > 100 | inactive | inactive | >490 | inactive | inactive | inactive | 2.19 (≈ 0.765 µg/mL) | inactive | pIC50 (Plasmodium falciparum [14]): 6.52; inhibition (Human alphaherpesvirus 2): inactive; MCC [15]: > 100 µM; inhibition [16]: inactive; inhibition [17]: inactive; pIC50 (Plasmodium falciparum [18]): 6.69; inhibition (Punta Toro virus): inactive; inhibition (Feline coronavirus): inactive |
| Clc1ccc2c(NCCCNc3ccnc(N4CCCCC4)n3)ccnc2c1 | inactive | 0.32 (≈ 0.127 µg/mL) | inactive | inactive | inactive | inactive | 0.801 | inactive | inactive | inactive | inactive | 55 | inactive | inactive | 334 | inactive | inactive | inactive | 2.02 (≈ 0.802 µg/mL) | inactive | pIC50 (Plasmodium falciparum [14]): 7.18; inhibition (Human alphaherpesvirus 2): inactive; MCC [15]: 20 µM; inhibition [16]: inactive; inhibition [17]: inactive; pIC50 (Plasmodium falciparum [18]): 6.78; inhibition (Punta Toro virus): inactive; inhibition (Feline coronavirus): inactive |
| Clc1ccc2c(NCCCNc3nccc(N4CCNCC4)n3)ccnc2c1 | inactive | 0.6 (≈ 0.239 µg/mL) | inactive | inactive | inactive | inactive | 0.102 | inactive | inactive | inactive | inactive | 74 | inactive | inactive | 36 | inactive | inactive | inactive | 0.75 (≈ 0.298 µg/mL) | inactive | pIC50 (Plasmodium falciparum [14]): 6.95; inhibition (Human alphaherpesvirus 2): inactive; MCC [15]: 100 µM; inhibition [16]: inactive; inhibition [17]: inactive; pIC50 (Plasmodium falciparum [18]): 5.70; inhibition (Punta Toro virus): inactive; inhibition (Feline coronavirus): inactive |
| Clc1ccc2c(NCCNc3nccc(Cl)n3)ccnc2c1 | inactive | 0.9 (≈ 0.301 µg/mL) | inactive | inactive | inactive | inactive | 0.501 | inactive | inactive | inactive | inactive | > 100 | inactive | inactive | >12.53 | inactive | inactive | inactive | 2.85 (≈ 0.952 µg/mL) | inactive | pIC50 (Plasmodium falciparum [14]): 5.60; inhibition (Human alphaherpesvirus 2): inactive; MCC [15]: > 100 µM; inhibition [16]: inactive; inhibition [17]: inactive; pIC50 (Plasmodium falciparum [18]): 5.11; inhibition (Punta Toro virus): inactive; inhibition (Feline coronavirus): inactive |
| Clc1ccc2c(NCCCNc3ccnc(Cl)n3)ccnc2c1 | inactive | 0.6 (≈ 0.209 µg/mL) | inactive | inactive | inactive | inactive | 0.229 | inactive | inactive | inactive | inactive | > 100 | inactive | inactive | >483 | inactive | inactive | inactive | 1.01 (≈ 0.352 µg/mL) | inactive | pIC50 (Plasmodium falciparum [14]): 6.57; inhibition (Human alphaherpesvirus 2): inactive; MCC [15]: > 100 µM; inhibition [16]: inactive; inhibition [17]: inactive; pIC50 (Plasmodium falciparum [18]): 6.68; inhibition (Punta Toro virus): inactive; inhibition (Feline coronavirus): inactive |
| Clc1ccc2c(NCCCNc3nccc(N4CCOCC4)n3)ccnc2c1 | inactive | 0.53 (≈ 0.211 µg/mL) | inactive | inactive | inactive | inactive | 0.257 | inactive | inactive | inactive | inactive | > 100 | inactive | inactive | >632 | inactive | inactive | inactive | 0.95 (≈ 0.379 µg/mL) | inactive | pIC50 (Plasmodium falciparum [14]): 7.26; inhibition (Human alphaherpesvirus 2): inactive; MCC [15]: > 100 µM; inhibition [16]: inactive; inhibition [17]: inactive; pIC50 (Plasmodium falciparum [18]): 6.80; inhibition (Punta Toro virus): inactive; inhibition (Feline coronavirus): inactive |
| Clc1ccc2c(NCCCNc3nccc(N4CCCC4)n3)ccnc2c1 | inactive | 0.22 (≈ 0.0842 µg/mL) | inactive | inactive | inactive | inactive | 0.756 | inactive | inactive | inactive | inactive | 49 | inactive | inactive | 327 | inactive | inactive | inactive | 1.25 (≈ 0.479 µg/mL) | inactive | pIC50 (Plasmodium falciparum [14]): 7.54; inhibition (Human alphaherpesvirus 2): inactive; MCC [15]: 100 µM; inhibition [16]: inactive; inhibition [17]: inactive; pIC50 (Plasmodium falciparum [18]): 6.82; inhibition (Punta Toro virus): inactive; inhibition (Feline coronavirus): inactive |
